Bioassay records from PubChem BioAssay.
An excerpt weighted towards active compounds, which were near 2.6% of everything screened.
dFosB activator: mouse delta FosB homodimer activation | activation, % at 25 µM | P13346 | purified delta FosB, TAMRA-CDK5 oligo fluorescence polarization; percent of positive-control signal above neutral wells | 340,000 tested, 0.99% active;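 active = mean activation above about 17%, with every replicate also reaching it, limit read from the data, passing the limit was not always enough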
Target sequence (P13346 whole entry, looked up): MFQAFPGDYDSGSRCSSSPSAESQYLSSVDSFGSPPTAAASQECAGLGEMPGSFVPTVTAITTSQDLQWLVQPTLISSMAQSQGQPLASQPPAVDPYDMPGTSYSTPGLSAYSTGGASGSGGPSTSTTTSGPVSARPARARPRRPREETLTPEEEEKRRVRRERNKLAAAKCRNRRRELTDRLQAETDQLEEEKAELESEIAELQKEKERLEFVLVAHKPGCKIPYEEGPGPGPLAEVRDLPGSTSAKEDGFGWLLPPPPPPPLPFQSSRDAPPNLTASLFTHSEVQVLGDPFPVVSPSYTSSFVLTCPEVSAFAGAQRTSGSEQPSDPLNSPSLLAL
XiGFP reactiv: reactivates the inactive X chromosome in mouse fibroblasts; XiGFP mouse fibroblasts, % GFP-positive cells imaging, 3 d; cells co-treated with 5-aza-dC sensitizer; scaled so ellipticine positive control = 100%; activation, % at 7.58 µM; 360,000 tested, 0.055% active;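 active = mean normalized replicate activation at least 10% and every replicate at or above 10%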;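 note: 0% = median of on-plate neutral control wells and 100% = ellipticine 6 µM median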
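material = 68-5-11 XiGFP fibroblast line | medium = DMEM plus 5-aza-dC sensitizer | schedule = 3 days compound exposure | benchmarks = positive control ellipticine, 6 µM final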
SR-BI HDL uptake: inhibitors of mouse SR-BI mediated HDL lipid uptake | Q61009 | ldlA[mSR-BI] CHO cells, DiI-HDL uptake fluorescence, 3 h | inhibition, % at 12.5 µM | 320,000 tested, 0.96% active;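 active = mean replicate inhibition of at least 70% and a set share of replicates each scoring 70 or more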;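 note: 0% = median of neutral control wells and 100% = median of positive control wells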
PvdQ inh: P. aeruginosa PvdQ acylase inhibition; purified PvdQ acylase, fluorescence plate reader; 340,000 tested, 0.063% active; inhibition, % at 10 µM; in the data active = inhibition above about 30%, passing the limit was not always enough;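 note: 0% = vehicle neutral wells and 100% = reference inhibitor wells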
rRNA inh HTS: selective bacterial rRNA inhibition in E. coli | E. coli WT GFP vs humanized-ribosome RFP mutants, fluorescence, 24 h; active compounds read low; DMSO median 0, no signal -100 | GFP signal change (wild-type ribosome), % (no concentration beside the values) | 350,000 tested, 1.6% active;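 active = significant combined selectivity score with lowered wild-type GFP, culture density cut under 30%, mutant RFP and density less affected; inactive = any of these conditions unmet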
SR-BI DiI-HDL act: enhances SR-BI lipid uptake from DiI-HDL; 320,000 tested, 0.096% active; activation, % at 12.5 µM; CHO ldlA[mSR-BI] cells, DiI-HDL uptake fluorescence, 3 h; 100 = double the neutral-control signal;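 active = mean replicate activation of at least 60% and every replicate at or above 60%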;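 note: 0% = median plate neutral-control signal and 100% = twice that signal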
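System: CHO ldlA[mSR-BI] cells / Medium: HEPES-buffered (25 mM, pH 7.4) F12 plus 0.5% BSA / Probe or stimulus: labelled HDL, 10 µg/mL / Doses: single compound concentration, delivered by pin transfer / Schedule: 3 h, 37 °C / Measured by: DiI fluorescence, bottom read / Measure: cell-associated DiI fluorescence as measure of HDL uptake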
Numbers without * were called inactive; · = not tested or not shown.

SMILES | dFosB activator | XiGFP reactiv | SR-BI HDL uptake | PvdQ inh | rRNA inh HTS | SR-BI DiI-HDL act
CN1c2ccc(C3=CCCCC3)cc2[C@@H]2[C@@H](CCN2C(=O)C2CCC2)[C@@H]1CO | · | 0 | · | · | -15 | ·
O=C(c1ccc([N+](=O)[O-])cc1)n1nc(-c2ccccc2)nc1NCc1ccc(F)cc1 | -8 | 0 | -20 | -11 | · | 20
CC(=O)C[C@@H]1OC[C@H](Cc2ccccc2)N1S(=O)(=O)c1ccc(C)cc1 | · | 0 | · | · | -28* | ·
CC(C)(C)N(Cc1ccccc1)C(=O)c1cccs1 | -6 | 0 | 13 | -13 | 6 | -13
CCOC(=O)/C=C1\CC(C(=O)OCC)Oc2c(OC)cccc21 (configuration not stated) | -3 | 0 | 14 | -4 | -1 | -14
CCn1c(NC(=O)c2cccc(Cn3cc(Cl)cn3)c2)nc2ccccc21 | -8 | 1 | 93* | -5 | 3 | -93
COc1ccc(Br)cc1CN(C)C(C)C(=O)Nc1cc([N+](=O)[O-])ccc1OC (configuration not stated) | -5 | 0 | 39 | -10 | 1 | -39
CNC(=S)NNC(=O)CSCc1c(Cl)cccc1Cl | -8 | 0 | 2 | -13 | -21* | -2
Cc1nc2cc(Cl)c(Cl)cc2n1CCCO | · | 0 | · | · | -22* | ·
O=C(OCc1cn([C@@H]2C[C@H](c3ccc(Cl)cc3)N(C(=O)c3cccs3)C[C@H]2O)nn1)c1ccccc1 | · | 0 | · | · | -11 | ·
CCN(CC)C(=O)C1=C(C)N(Cc2ccc(C(C)(C)C)cc2)C(=O)C(CC(=O)NCCc2ccccn2)C1 (configuration not stated) | · | 0 | · | · | -9 | ·
COc1ccc(CNc2ccc([N+](=O)[O-])cc2C)cc1 | 1 | 0 | · | -4 | -24* | ·
O=C(CN1CCN(S(=O)(=O)c2ccccc2[N+](=O)[O-])CC1)Nc1ccc(N2CCOCC2)cc1 | -2 | 0 | -5 | -9 | 8 | 5
O=C(Nc1cccc2cccnc12)c1ccccc1Br | 1 | 0 | 13 | 12 | -25* | -13
Nc1ccc(Oc2cc(N)cc(Oc3ccccc3)c2)cc1 | -4 | 0 | 3 | 22 | -21* | -3
N#Cc1cc([N+](=O)[O-])ccc1N1CCCC1 | -5 | 0 | 4 | 89* | -6 | -4
O=C(Cc1ccc(Cl)cc1)OCC(=O)c1ccc[nH]1 | 4 | -1 | 10 | -12 | 1 | -10
O=C(Nc1ccc(C(=O)N2CCCC2)cc1)C1CCCC1 | -4 | 0 | -30 | -6 | 22 | 30
C(=N\Nc1nc(N2CCCCC2)nc(N2CCCCC2)n1)/c1c[nH]c2ccccc12 | -7 | 0 | 64 | -5 | 3 | -64
COc1ccc(CC2(CO)CCN(Cc3ccc4nsnc4c3)CC2)cc1 | -3 | 0 | 19 | -4 | -3 | -19
COc1ccc(NS(=O)(=O)c2cccc(C(=O)N3CCN(Cc4cc(OC)ccc4OC)CC3)c2)cc1 | -5 | 0 | 74* | 6 | -12 | -74
O=c1c2c(nc3n1CCCCC3)-c1ccccc1CC21CCCC1 | -6 | · | 13 | 5 | -36* | -13
CC(C(=O)Nc1nc(-c2ccc(F)c(F)c2)cs1)N1C(=O)C2CC=CCC2C1=O (configuration not stated) | 0 | 1 | 34 | -15 | -21 | -34
CN(C)CC#Cc1ccc([C@H]2[C@H]3CN(C(=O)Cc4ccccc4)CC(=O)N3[C@H]2CO)cc1 | · | 0 | · | · | 4 | ·
COc1cc(CNCCC2CCOC(C)(C)C2)ccc1O (configuration not stated) | 7 | · | -2 | -3 | · | 2
SMILES | dFosB activator | XiGFP reactiv | SR-BI HDL uptake | PvdQ inh | rRNA inh HTS | SR-BI DiI-HDL act
S=c1[nH]nc([C@@H]2C[C@H]2c2ccccc2)n1-c1ccccc1 | -4 | 0 | -19 | -8 | · | 19
COc1ccccc1C(C[N+](=O)[O-])c1c(N)n(C)c(=O)n(C)c1=O (configuration not stated) | · | 0 | · | · | -34* | ·
COc1ccc(CNC(=O)C[C@@H]2CC[C@@H]3[C@@H](COc4ccc(NC(=O)C(C)C)cc4C(=O)N3C)O2)cc1 | · | 0 | · | · | 2 | ·
Cc1ccc(C[n+]2cc(-c3ccc(Cl)cc3)n3c2CCC3)cc1 | -3 | 0 | -4 | -8 | -47* | 4
C[C@@H]1CN([C@@H](C)CO)C(=O)Cc2cc(NC(=O)Nc3cccc4ccccc34)ccc2O[C@@H]1CN(C)CC1CC1 | · | -1 | · | · | -1 | ·
Cc1[nH]nc(N)c1-c1ccc(Cl)cc1 | 0 | 0 | -30 | -16 | -7 | 30
COc1ccccc1/C=N/N(C(C)=O)c1nc(-c2ccc(F)cc2)cs1 | -5 | · | 82* | -14 | · | -82
C[C@H]1CN([C@@H](C)CO)C(=O)CCCn2nncc2CO[C@H]1CN(C)C(=O)Nc1ccc2c(c1)OCO2 | · | 0 | · | · | 5 | ·
CCC(c1ccc(O)cc1)C(CC)c1ccc(O)cc1 (configuration not stated) | -8 | 0 | -8 | -12 | -60 | 8
O=C(NCCN1CCOCC1)c1cc(-c2cccc(Cl)c2)on1 | -9 | 0 | 8 | -7 | -3 | -8
CCCc1c(C(=O)Nc2ccc(OC)cc2)cnn1-c1ccccc1 | -9 | 0 | -8 | -8 | -24* | 8
Cc1ccc(C23CC4CC(CC(C(=O)N(C)C)(C4)C2)C3)cc1 | 0 | 0 | 19 | -4 | -12 | -19
CCOC(=O)C1=C(C)NC(C)=C(C(=O)OC)C1c1ccco1 (configuration not stated) | -5 | 0 | -23 | -15 | -3 | 23
Cc1ccc(SC2=C[C@@]3(O)CC[C@@H](O)[C@@](Sc4ccc(C)cc4)(C2=O)[C@H]3O)cc1 | · | 0 | · | · | -25* | ·
Cc1ccc(/C=C2\SC(=S)N(CCCC(=O)Nc3cc(C)on3)C2=O)cc1 | 9 | 0 | -8 | 3 | 16 | 8
CC(C)(C)c1ccc(NC(=S)NCCc2ccccn2)cc1 | -2 | 0 | 28 | -13 | -41* | -28
CNC[C@H]1Oc2cc(C#C[C@@H](C)O)ccc2S(=O)(=O)N([C@@H](C)CO)C[C@@H]1C | · | 0 | · | · | 4 | ·
COCCCn1c(SCC(=O)Nc2ccc(NC(=O)c3ccco3)c(OC)c2)nc2ccccc2c1=O | 6 | · | 74* | 1 | · | -74
CCc1cc2cccc(C)c2nc1SCC(=O)NNC(=O)c1ccco1 | -8 | · | -15 | 1 | · | 15
COc1cc(NC(=O)c2cccc(C)c2)ccc1NC(=O)c1cc2ccccc2o1 | 3 | 0 | 85* | -13 | 10 | -85
COCCCNc1nc2cc(OC)c(OC)cc2c2nc(-c3ccccc3)nn12 | -18 | 0 | 86* | -15 | 1 | -86
